Data as given in PMC6585844 (Clinical Pharmacology in Drug Development, 2018).
“And” between values parts separate entries of the source, which are not always exact repeats. Identical values can stand only once. Like-named read-outs stand apart in the source and are kept apart here.

Tests used:
[1] = system: hypokalemic PP and hyperkalemic PP; conditions: doses from approximately 100 to 200 mg/day, versus placebo; cited from earlier work
[2] = format: in vivo, human; conditions: for AUC0‐t, mean ± SD: fasted, plasma to 48 h
Summary of the method: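 Healthy adults, cohorts A–E (n = 6 each), single oral tablet dose (25–400 mg) with 8 oz water after ≥10 h fast plus 4 h more. Potassium-EDTA plasma sampled predose and 0.5–48 h, stored −70°C ≤62 days, solid-supported liquid-liquid extraction. AUC0-t by trapezoidal method; AUC0-∞ = AUC0-t + Clast/λ. BQL values taken as zero. Power-model dose proportionality with 95% CI.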

[3] = system: cytochrome P450 (CYP) 2C9; conditions: cited from earlier work
[4] = Safety/tolerability; format: in vivo, human
Summary of the method: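 Open-label oral dose escalation. Cohorts A–E received 10 doses (1 single, then 9 twice daily). Cohort F (n = 6) took titrated twice-daily doses of 100–800 mg/day on days 1–14, up to 28 doses, and was assessed for safety only. Vital signs were taken at screening, baseline and each study day, with a 12-lead ECG at screening. AEs were recorded when reported.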

[5] = Multiple‐dose; format: in vivo, human; conditions: for AUCτ, mean ± SD: after last of 9 multiple doses; for Cmax / Tmax: human, plasma, oral
Summary of the method: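 After the single dose, the same subjects took the assigned dose twice daily, 9 doses, with only a morning dose on the final day. Morning doses were fasted; evening doses were taken without regard to meals. Plasma was sampled predose on days 3–7 (A–D) or 4–8 (E), then 0.5–12 h postdose. AUCτ by trapezoidal method; fluctuation 100*(Cmax−Cmin)/Cavg; accumulation as AUCτ/AUC0-t.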

[6] = Cohort A 25 mg single oral dose (n = 6)
[7] = Cohort B 50 mg single oral dose (n = 6)
[8] = Cohort C 100 mg single oral dose (n = 6)
[9] = Cohort D 200 mg single oral dose (n = 6)
[10] = Cohort E 400 mg single oral dose (n = 6)
[11] = Cohort A (n = 6): 1 × 25 mg then 9 × 25 mg BID
[12] = Cohort B (n = 6): 1 × 50 mg then 9 × 50 mg BID
[13] = Cohort C (n = 6): 1 × 100 mg then 9 × 100 mg BID
[14] = Cohort D (n = 6): 1 × 200 mg then 9 × 200 mg BID
[15] = Cohort E (n = 6): 1 × 400 mg then 9 × 400 mg BID
[16] = Cohort F (n = 6): dose titration 50 to 400 mg BID, up to 28 doses

NS(=O)(=O)c1cc(Cl)c(Cl)c(S(N)(=O)=O)c1 [dichlorphenamide]
Frequency and severity of attacks in primary periodic paralysis [1]: significant reduction | AUC0‐∞, mean ± SD [2, 6]: 5908 ± 3959 ng˙h/mL | AUC0‐t, mean ± SD [2, 6]: 2327 ± 731 ng˙;h/mL | AUC0‐∞, mean ± SD [2, 7]: 14,734 ± 4555 ng˙h/mL | AUC0‐t, mean ± SD [2, 7]: 7897 ± 2055 ng˙;h/mL | AUC0‐∞, mean ± SD [2, 8]: 28,901 ± 13,317 ng˙h/mL | AUC0‐t, mean ± SD [2, 8]: 19,119 ± 7317 ng˙;h/mL | AUC0‐∞, mean ± SD [2, 9]: 66,456 ± 26,211 ng˙h/mL | AUC0‐t, mean ± SD [2, 9]: 38,132 ± 8249 ng˙;h/mL | AUC0‐∞, mean ± SD [2, 10]: 142,007 ± 16,279 ng˙h/mL | AUC0‐t, mean ± SD [2, 10]: 88,243 ± 12,616 ng˙;h/mL | half-life ([2]; human, plasma, oral): 32 to 68 h | Tmax ([2]; human, plasma, oral, Median Tmax, range across doses, single doses 25–400 mg): 1.5 to 3 h | Cmax ([2]; human, plasma, po, 25 mg): 298 ± 77 ng/mL | half-life ([2]; human, plasma, po, 25 mg): 68.4 ± 35 h | Cmax ([2]; human, plasma, po, 50 mg): 709 ± 490 ng/mL | half-life ([2]; human, plasma, po, 50 mg): 51.4 ± 24 h | Cmax ([2]; human, plasma, po, 100 mg): 1510 ± 909 ng/mL | half-life ([2]; human, plasma, po, 100 mg): 31.9 ± 11 h | Cmax ([2]; human, plasma, po, 200 mg): 3030 ± 1210 ng/mL | half-life ([2]; human, plasma, po, 200 mg): 41 ± 17 h | Cmax ([2]; human, plasma, po, 400 mg): 6320 ± 1280 ng/mL | half-life ([2]; human, plasma, po, 400 mg): 38.6 ± 8 h | Slope for LnAUC0‐t (dose proportionality, power model), with 95%CI ([2]; single doses 25–400 mg): 1.29 (95%CI, 1.18‐1.40) | Slope for LnCmax (dose proportionality, power model), with 95%CI ([2]; single doses 25–400 mg): 1.11 (95%CI, 0.97‐1.26) | Effect on CYP2C9‐mediated 7‐methoxy‐4‐(trifluoromethyl)coumarin (MFC) metabolism [3]: relatively weak activator | Tolerability for extended use ([4]; 800 mg total daily dose, short‐term study): intolerable for extended use | Blood potassium decreased, TEAE of any severity, subjects [4, 11]: 0 | Dizziness, TEAE of any severity, subjects [4, 11]: 0 | Dysgeusia, TEAE of any severity, subjects [4, 11]: 0 | Dyspnea, TEAE of any severity, subjects [4, 11]: 0 | Oral paresthesia, TEAE of any severity, subjects [4, 11]: 0 | Paresthesia, TEAE of any severity, subjects [4, 11]: 0 | Subjects discontinuing due to TEAE [4, 11]: 0 n (%) | Subjects reporting at least 1 TEAE [4, 11]: 1 (16.7) n (%) | Subjects reporting at least 1 serious TEAE [4, 11]: 0 n (%) | Total TEAEs reported [4, 11]: 1 | Treatment‐related AEs reported [4, 11]: 0 | Blood potassium decreased, TEAE of any severity, subjects [4, 12]: 0 | Dizziness, TEAE of any severity, subjects [4, 12]: 0 | Dysgeusia, TEAE of any severity, subjects [4, 12]: 0 | Dyspnea, TEAE of any severity, subjects [4, 12]: 0 | Oral paresthesia, TEAE of any severity, subjects [4, 12]: 0 | Paresthesia, TEAE of any severity, subjects [4, 12]: 0 | Subjects discontinuing due to TEAE [4, 12]: 0 n (%) | Subjects reporting at least 1 TEAE [4, 12]: 1 (16.7) n (%) | Subjects reporting at least 1 serious TEAE [4, 12]: 0 n (%) | Total TEAEs reported [4, 12]: 3 | Treatment‐related AEs reported [4, 12]: 2 | Blood potassium decreased, TEAE of any severity, subjects [4, 13]: 1 (16.7) | Dizziness, TEAE of any severity, subjects [4, 13]: 0 | Dysgeusia, TEAE of any severity, subjects [4, 13]: 0 | Dyspnea, TEAE of any severity, subjects [4, 13]: 0 | Oral paresthesia, TEAE of any severity, subjects [4, 13]: 0 | Paresthesia, TEAE of any severity, subjects [4, 13]: 2 (33.3) | Subjects discontinuing due to TEAE [4, 13]: 0 n (%) | Subjects reporting at least 1 TEAE [4, 13]: 4 (66.7) n (%) | Subjects reporting at least 1 serious TEAE [4, 13]: 0 n (%) | Total TEAEs reported [4, 13]: 16 | Treatment‐related AEs reported [4, 13]: 14 | Blood potassium decreased, TEAE of any severity, subjects [4, 14]: 0 | Dizziness, TEAE of any severity, subjects [4, 14]: 4 (66.7) | Dysgeusia, TEAE of any severity, subjects [4, 14]: 3 (50.0) | Dyspnea, TEAE of any severity, subjects [4, 14]: 3 (50.0) | Oral paresthesia, TEAE of any severity, subjects [4, 14]: 1 (16.7) | Paresthesia, TEAE of any severity, subjects [4, 14]: 2 (33.3) | Subjects discontinuing due to TEAE [4, 14]: 1 n (%) and 1 (16.7) n (%) | Subjects reporting at least 1 TEAE [4, 14]: 6 (100) n (%) | Subjects reporting at least 1 serious TEAE [4, 14]: 0 n (%) | Total TEAEs reported [4, 14]: 36 | Treatment‐related AEs reported [4, 14]: 33 | Blood potassium decreased, TEAE of any severity, subjects [4, 15]: 1 (16.7) | Dizziness, TEAE of any severity, subjects [4, 15]: 3 (50.0) | Dysgeusia, TEAE of any severity, subjects [4, 15]: 1 (16.7) | Dyspnea, TEAE of any severity, subjects [4, 15]: 1 (16.7) | Oral paresthesia, TEAE of any severity, subjects [4, 15]: 1 (16.7) | Paresthesia, TEAE of any severity, subjects [4, 15]: 4 (66.7) | Subjects discontinuing due to TEAE [4, 15]: 3 n (%) and 3 (50.0) n (%) | Subjects reporting at least 1 TEAE [4, 15]: 6 (100) n (%) | Subjects reporting at least 1 moderate TEAE [4, 15]: 1 (16.7) n (%) | Subjects reporting at least 1 serious TEAE [4, 15]: 0 n (%) | Total TEAEs reported [4, 15]: 42 | Treatment‐related AEs reported [4, 15]: 39 | Dizziness, TEAE of any severity, subjects [4, 16]: 0 | Dysgeusia, TEAE of any severity, subjects [4, 16]: 0 | Dyspnea, TEAE of any severity, subjects [4, 16]: 1 (16.7) | Oral paresthesia, TEAE of any severity, subjects [4, 16]: 0 | Paresthesia, TEAE of any severity, subjects [4, 16]: 2 (33.3) | Subjects discontinuing due to TEAE [4, 16]: 6 n (%) and 6 (100) n (%) | Subjects reporting at least 1 TEAE [4, 16]: 6 (100) n (%) | Subjects reporting at least 1 moderate TEAE [4, 16]: 2 (33.3) n (%) | Subjects reporting at least 1 serious TEAE [4, 16]: 1 (16.7) n (%) | Total TEAEs reported [4, 16]: 50 | Treatment‐related AEs reported [4, 16]: 40 | TEAEs reported as moderate ([4]; all cohorts): 7 | Dizziness, number of subjects ([4]; all cohorts (N = 36)): 7 subjects | Paresthesia (including oral), number of subjects ([4]; all cohorts (N = 36)): 12 subjects | Subjects reporting at least 1 TEAE in gastrointestinal system organ class ([4]; all cohorts (N = 36)): 28% | Subjects reporting at least 1 TEAE in nervous system organ class ([4]; all cohorts (N = 36)): 50% | Subjects withdrawn/discontinued due to AEs ([4]; all cohorts, 36 enrolled): 10 subjects | Changes in vital signs or ECG findings ([4]; any subject): No clinically relevant changes | Serum potassium, clinically significant reduction in 1 subject ([4]; cohort C, poststudy): 2.8 mmol/L | Serious TEAE of rash requiring brief hospitalization, subjects ([4]; cohort F): 1 subject | Subjects with below‐normal serum potassium ([4]; cohort F): 5 of 6 | Discontinuations to which hypokalemia contributed ([4]; cohort F (all 800 mg/day)): 5 of 6 | Serum potassium, lowest recorded value ([4]; cohort F, multiple study time points): 2.8 mmol/L | Subjects with clinically significant reductions in serum potassium ([4]; cohorts A through E, poststudy): 2 subjects | Subjects with at least one mild‐to‐moderate AE ([4]; cohorts D, E, and F): 100% | Cavg, mean ± SD ([5]; Cohort A 25 mg BID (n = 5)): 837 ± 274 ng/mL | AUCτ, mean ± SD ([5]; Cohort A 25 mg BID (n = 5)): 10,038 ± 3283 ng˙h/mL | Cavg, mean ± SD ([5]; Cohort B 50 mg BID (n = 6)): 1527 ± 549 ng/mL | AUCτ, mean ± SD ([5]; Cohort B 50 mg BID (n = 6)): 18,329 ± 6593 ng˙h/mL | Cavg, mean ± SD ([5]; Cohort C 100 mg BID (n = 6)): 3122 ± 1108 ng/mL | AUCτ, mean ± SD ([5]; Cohort C 100 mg BID (n = 6)): 37,468 ± 13,298 ng˙h/mL | Cavg, mean ± SD ([5]; Cohort D 200 mg BID (n = 5)): 7080 ± 2854 ng/mL | AUCτ, mean ± SD ([5]; Cohort D 200 mg BID (n = 5)): 84,960 ± 34,245 ng˙h/mL | Cavg, mean ± SD ([5]; Cohort E 400 mg BID (n = 3)): 17,298 ± 5219 ng/mL | AUCτ, mean ± SD ([5]; Cohort E 400 mg BID (n = 3)): 207,577 ± 62,626 ng˙h/mL | Cmax ([5]; 25 mg): 1150 ± 239 ng/mL | Tmax ([5]; 25 mg): 2 h | Cmax ([5]; 50 mg): 2220 ± 959 ng/mL | Tmax ([5]; 50 mg): 3 h | Cmax ([5]; 100 mg): 4870 ± 1890 ng/mL | Tmax ([5]; 100 mg): 1.5 h | Cmax ([5]; 200 mg): 10700 ng/mL | Tmax ([5]; 200 mg): 2 h | Cmax ([5]; 400 mg): 26600 ng/mL | Tmax ([5]; 400 mg): 1 h | Slope for LnAUCτ (dose proportionality, power model), with 95%CI ([5]; multiple doses 25–400 mg BID): 1.09 (95%CI, 0.92–1.26) | Slope for LnCmax (dose proportionality, power model), with 95%CI ([5]; multiple doses 25–400 mg BID): 1.13 (95%CI, 0.95–1.31) | Accumulation ratios of AUCτ/AUC0‐t ([5]; multiple‐ versus single‐dose phase): greater than 1
